Experimental data published in publication PMC2217063 (The Journal of General Physiology, 1997).
Several values for one entry are separate records, joined by “and”; a condition that tells them apart may be missing. Identical values can stand only once. Like-named read-outs stand apart in the source and are kept apart here.

What was measured:
[1] = molecular target: T1, Na,K-ATPase (Canis lupus familiaris, UniProt P50997); type: biochemical, dog
[2] = system: Na,K-ATPase; settings: 0°C, different method; ref Klodos and Nørby, 1987; cited from earlier work
[3] = molecular target: T1, Na,K-ATPase; test: K- and ADP-chases of the phosphointermediate; type: biochemical, dog; settings: for ratio of interconversion rate constants, k12/k21: twin 2-pool model
[4] = molecular target: T1, Na,K-ATPase; test: Na-ATPase activity and rate constant of blank chase at 4, 17 and 27°C; type: biochemical, dog; settings: both Na-ATPase activity and rate constant of blank chase
Procedure, shortened: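 Na-ATPase measured without K+ in imidazole MOPS with Na3EGTA and NaNO3 at 40 or 400 mM, started with ATP, 4 mM final. Rate constant taken from the blank chase: decay of [γ-32P]phosphoenzyme after labelling stops, with a chase lacking ADP and K+. Both run at 4, 17 and 27°C.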

[5] = molecular target: T1, Na,K-ATPase; test: Na,K-ATPase activity at 37°C with different anions; type: biochemical, dog; settings: 400 mM vs 40 mM
Procedure, shortened: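 Enzyme purified from outer-medulla microsomes. […] Salts: 40 mM Na+/8 mM K+/3.5 mM Mg2+ or 400 mM Na+/80 mM K+/10 mM Mg2+. Preincubated 20 min at 37°C; started with ATP, 4 mM final.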

[6] = 500 mM Na^+, no replacement cation, nitrate, 4°C, enzyme prep. A
[7] = 45 mM Na^+, replacement cation to a sum of 500 mM, nitrate, 4°C, prep. A
[8] = 200 mM Na^+, replacement cation to a sum of 500 mM, nitrate, 4°C, prep. B

## Nc1ncnc2c1ncn2[C@@H]1O[C@H](COP(=O)(O)OP(=O)(O)OP(=O)(O)O)[C@@H](O)[C@H]1O [ATP, reference compound]
[1]; [6]
  k(off), rate constant of dissociation of ATP from ATP·E1: 1.1 ± 0.10 s⁻¹ and 1.3 ± 0.20 s⁻¹
[1]; 45-500 mM Na^+, 4°C, no correlation with [Na^+]
  k off, rate constant of dissociation of ATP, range over all media of Table III: 0.7 to 1.9 s⁻¹
[2]
  rate constant of dissociation of ATP: 1.5 to 3.5 s⁻¹

## N=C(N)NCCC[C@H](N)C(=O)O [Arg^+, arginine^+]
[1]; [7]
  E1P (amount of K-resistant E1P): 97%
[1]; [8]
  E1P (amount of K-resistant E1P): 97%

## CCN(CC)CC [Et3N^+, triethylamine]
[1]; [7]
  E1P (amount of K-resistant E1P): 68%
[1]; [8]
  E1P (amount of K-resistant E1P): 56%

## CNC[C@H](O)[C@@H](O)[C@H](O)[C@H](O)CO [NMG^+, N-methylglucamine]
[1]; 45 mM Na^+, replacement cation to a sum of 500 mM, nitrate, 4°C, prep. C
  E1P (amount of K-resistant E1P): 80%
[1]; 200 mM Na^+, replacement cation to a sum of 500 mM, nitrate, 4°C, prep. C
  E1P (amount of K-resistant E1P): 79%

## [Cl-].[Na+] [NaCl]
[3]; 160 mM NaCl, 4°C
  ratio of interconversion rate constants, k12/k21: > 5
[3]; 600 mM NaCl, 4°C
  ratio of interconversion rate constants, k12/k21: 0.25

## O=[N+]([O-])[O-].[Na+] [NaNO3]
[3]; 4°C, concentration increased from 40 to 400 mM
  effect on rate constant of dephosphorylation in a blank chase: inhibited dephosphorylation
[4]
  activation energy (ΔH) in 400 mM relative to 40 mM NaNO3: 1.3 fold

## [Na+] [Na^+]
[1]; 45 mM Na^+
  K(internal) = [ADP·E1P]/[ATP·E1]: ~2
[1]; 45 mM vs 200 mM Na^+
  K int in 45 mM Na^+ relative to 200 mM Na^+ in each medium: 2.1–2.5 fold
[1]; 200 mM Na^+
  K int = [ADP·E1P]/[ATP·E1]: 0.5–1.4
[1]; 500 mM Na^+
  K int = [ADP·E1P]/[ATP·E1]: 0.1–0.3
  K(internal) = [ADP·E1P]/[ATP·E1]: ~0.2
[1]; [6]
  E1P (amount of K-resistant E1P): 95%
[3]; 240 mM NaNO3 vs 30 mM NaNO3 plus 210 mM TrisNO3, 4°C
  effect on interconversion rate constants: not affected significantly

## CC(=O)O [acetate]
[5]
  effect on Na,K-ATPase activity of increasing the salt concentration to 400 mM: no effect

## Cl [chloride]
[5]
  effect on Na,K-ATPase activity of increasing the salt concentration to 400 mM: no effect

## O=[N+]([O-])O [nitrate]
[3]; 30 mM Na^+, 250 mM Lys^+
  amount of E1P in nitrate relative to acetate: sevenfold larger
[3]; 280 mM anion, 30 mM Na^+, 250 mM lysine^+, 4°C, 2-pool model
  initial amount of E1P: 36%
